Screening data from PubChem BioAssay.
LEDGF integ inh = blocks HIV-1 LEDGF/p75-dependent DNA integration. TR-FRET IN-LEDGF/p75 DNA integration, Eu/Cy5. inhibition, % at 3.7 µM. hit rate 0.64% among 370,000. AID 743269;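 active = inhibition above the screen-wide mean plus 3 SD, cut at about 13% in these data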;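 note: signal is the Cy5 over europium emission ratio at 671 and 618 nm; 0% = plate median of compound wells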
Casp6 inh = blocks human caspase-6 cleavage activity; P55212; AID 686996; hit rate 0.53% among 350,000; inhibition, % at 12.5 µM; purified caspase-6, Z-VEID-R110 cleavage fluorescence;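 active = mean inhibition across replicates at least about 35%, with every replicate also reaching that limit, limit read from the data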;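 note: 0% = median of neutral control wells and 100% = no fluorescence left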
NSD2 inh = inhibitors of human histone methyltransferase NSD2; NSD2 peptide methylation, AlphaScreen, 120 min; inhibition, % at 12.5 µM; hit rate 0.54% among 310,000; O96028; in the data active = inhibition above about 50%
MBD2 DNA inh = inhibitors of human MBD2 binding to methylated oligonucleotide; Q9UBB5; TR-FRET; hit rate 0.31% among 370,000; inhibition, % at 4.4 µM; in the data active = inhibition above about 13%
TDP2 inh = TDP2 (human) inhibition, absorbance primary screen | O95551 | recombinant TDP2, T5PNP hydrolysis, p-nitrophenol absorbance 415 nm | inhibition, % at 12.8 µM | hit rate 0.34% among 370,000;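 active = inhibition above the mean of all tested compounds plus 3 SD, set per campaign, cut at about 25% in these data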;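 note: 0% = DMSO with enzyme and 100% = buffer with substrate but no TDP2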
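System – recombinant human TDP2 · Amount – 120 nM TDP2 per well · Buffer or medium – Mg2+-containing Tris-HCl buffer, pH 7.5 · Reagent – T5PNP substrate, 5 mM · Dosing – 12.8 µM single point, 1% DMSO · Incubation – 2 h at 37 °C · Measured by – epi absorbance · Read-out basis – percent inhibition · Benchmarks – high control without enzyme, low control DMSO plus TDP2 · Repeats – singlicate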
UHRF1 MBD2 ctr = blocks human UHRF1 binding to methylated DNA | Q96T88 | UHRF1 binding to methylated oligo, TR-FRET | inhibition, % at 4.4 µM | hit rate 0.75% among 370,000; in the data active = inhibition above about 21%;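 note: UHRF1 SRA domain binding a hemimethylated CpG hairpin DNA probe; 0% = median of test compound wells and 100% = reference inhibitor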
IN multimer act = counter-screen for LEDGF/p75 integration inhibitors: HIV-1 integrase multimerization activators; TR-FRET HIV-1 integrase multimerization, biochemical; shares compounds with LEDGF integ inh; activation, % at 7.7 µM; hit rate 17% among 2,000; in the data active = activation above about 8.9%
TRFRET interf = TR-FRET optical interference, LEDGF/p75 integration counter-screen | shares compounds with LEDGF integ inh | TR-FRET optical interference counterscreen, HIV-1 IN multimerization | inhibition, % at 7.7 µM | 2,000 tested, under 10 active | AID 1053135;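 active = inhibition above the mean over all tested compounds plus 3 SD, which no compound reached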;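 note: 0% = integrase with antibodies and DMSO and 100% = antibodies without integrase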
LEDGF integ conf = LEDGF/p75-dependent HIV-1 integration inhibition, confirmation. inhibition, % at 3.7 µM. hit rate 36% among 2,000. shares compounds with LEDGF integ inh. TR-FRET LEDGF/p75-dependent HIV-1 integration, biochemical; in the data active = inhibition above about 14%
* hit, by the source's call; / = no result given. Only some compounds are listed: those with a hit (about 1.9% of all), similar ones and a draw of the others.

SMILES | LEDGF integ inh | Casp6 inh | NSD2 inh | MBD2 DNA inh | TDP2 inh | UHRF1 MBD2 ctr | IN multimer act | TRFRET interf | LEDGF integ conf
O=c1cc(-c2ccc(O)c(O)c2)oc2cc(O)c(C3OC(CO)C(O)C(O)C3O)c(O)c12 (configuration not stated) | 46* | 7 | / | -7 | 4 | -4 | 73* | -369 | 91*
CC1=CC(C)(C)N2C(=O)C(=Nc3ccc(O)cc3)c3cccc1c32 | 17* | 4 | 15 | -23 | 12 | -11 | 19* | -68 | 45*
O=C(N[C@@H]1CC[C@@H](CCNS(=O)(=O)c2cccc(Cl)c2)O[C@H]1CO)c1ccncc1 | / | -1 | / | / | / | / | / | / | /
Oc1ccc(CN2CCN(c3ccccc3)CC2)c2cccnc12 | / | 5 | / | / | / | / | / | / | /
COc1ccc(-c2ccc3c(c2)O[C@H](CN(C)C(=O)c2ccccc2F)[C@@H](C)CN([C@@H](C)CO)S3(=O)=O)cc1 | / | -1 | / | / | / | / | / | / | /
S=C(Nc1ccc(N2CCOCC2)cc1)Nc1ccc2nc(-c3ccco3)c(-c3ccco3)nc2c1 | 27* | / | 10 | -3 | 14 | -5 | 18* | -65 | 51*
C[C@H]1CN([C@@H](C)CO)C(=O)c2cc(Br)cnc2O[C@@H]1CN(C)C(=O)c1cccnc1 | / | 4 | / | / | / | / | / | / | /
C(=C\n1nnc2ccccc21)/c1ccc[nH]1 | 27* | 7 | / | 7 | 9 | 7 | 4 | -22 | 37*
COc1cc(C2C(C#N)=C(N)Oc3cc(N)ccc32)cc(OC)c1OC (configuration not stated) | 7 | / | 1 | -1 | 1 | -3 | / | / | /
CC(C)C[C@H](NC(=O)N1CCn2c1nc1ccccc12)C(=O)NCc1ccccc1 | 1 | -1 | -2 | -2 | -14 | 0 | / | / | /
O=C(NCCCO)c1ccc(CSc2nc3ccccc3[nH]2)cc1 | 17* | 1 | -1 | 5 | -5 | 1 | 0 | 0 | -5
Cc1ccc(NC(=O)C[n+]2cc(-c3ccc(C)cc3)n3c2CCC3)cc1 | -2 | -1 | -3 | -8 | 8 | 1 | / | / | /
CS(=O)(=O)N1[C@@H]2c3ccc(-c4ccccc4)c(=O)n3C[C@H]1[C@H](CO)[C@H]2C(=O)NCC1CC1 | / | -2 | / | / | / | / | / | / | /
O=C(c1ccc(F)cc1)N1CC(=O)N2[C@H](C1)[C@@H](c1ccc(C#CC3CCCCC3)cc1)[C@@H]2CO | / | -1 | / | / | / | / | / | / | /
O=C(NNC(=O)c1cccc2ccccc12)c1ccc(Cl)cc1 | -1 | 2 | -6 | 3 | 5 | 4 | / | / | /
O=C(NN=C(c1ccccc1)c1ccccn1)c1ccccc1 | 21* | 3 | 2 | -3 | 6 | 8 | -1 | 2 | -1
CNC[C@H]1Oc2ccc(NC(=O)Cc3cn(C)c4ccccc34)cc2C(=O)N([C@@H](C)CO)C[C@@H]1C | / | 1 | / | / | / | / | / | / | /
N#C/C(=N\Nc1cc(Cl)cc(Cl)c1)c1nnc2n1CCCCC2 | 64* | -4 | 7 | 6 | 1 | 3 | 1 | -7 | 5
O=C(/C=C/c1ccco1)Nc1nc(-c2ccccc2)cs1 | -1 | 0 | -3 | 3 | 5 | 1 | / | / | /
Cc1sc2nc(SCC(=O)c3ccc(O)c(O)c3)n(C)c(=O)c2c1C | 20* | / | 6 | 12 | -2 | 12 | 26* | -93 | 46*
CCCNC(=O)N1C[C@H](C)[C@H](OC)CN(C)C(=O)c2cc(NS(=O)(=O)CC(F)(F)F)ccc2OC[C@@H]1C | / | 2 | / | / | / | / | / | / | /
Cc1ccc(S(=O)(=O)N(C)c2ccccc2C(=O)Nc2c(F)cccc2F)cc1 | 36* | -2 | -4 | -2 | 7 | 0 | 1 | -4 | -7
CC[C@@]1(C(=O)OC)N[C@H](CN(C)C(=O)Nc2ccccc2)[C@@H]2C(=O)N(C)C(=O)[C@@H]21 | -4 | -4 | / | -4 | 4 | 0 | / | / | /
Cc1cccc(-c2ccc([C@H]3[C@@H](CO)N4CCCCN(C(=O)c5ccncc5)C[C@H]34)cc2)c1 | / | 0 | / | / | / | / | / | / | /
Cc1cccc(NC(=O)CN2C(=O)N/C(=C\c3ccccc3OCc3ccc(C(=O)O)cc3)C2=O)c1 | 17* | 4 | 0 | 3 | -17 | 1 | -3 | 14 | 8
SMILES | LEDGF integ inh | Casp6 inh | NSD2 inh | MBD2 DNA inh | TDP2 inh | UHRF1 MBD2 ctr | IN multimer act | TRFRET interf | LEDGF integ conf
NS(=O)(=O)c1ccc(NC(=S)NC(=O)/C=C/c2ccco2)cc1 | 33* | / | 8 | -5 | -7 | 18 | 13* | -45 | 38*
Cc1ccc(CNC(=O)/C=C/c2cccs2)cc1 | 25* | 5 | -1 | 1 | -1 | -4 | 4 | -14 | -5
C[C@H]1CN([C@@H](C)CO)C(=O)c2cccc(NC(=O)c3cnccn3)c2O[C@@H]1CN(C)C(=O)Nc1ccc(C(F)(F)F)cc1 | / | 0 | / | / | / | / | / | / | /
CC[C@@H](C)CN1C(=O)N[C@@H](c2ccccc2)C(C(C)=O)=C1C | 18* | 21 | / | -6 | 10 | 10 | 1 | -4 | 19*
Cc1noc(C)c1S(=O)(=O)Nc1ccc2c(c1)CC(=O)N([C@H](C)CO)C[C@@H](C)[C@H](CN(C)S(=O)(=O)c1cccs1)O2 | / | 1 | / | / | / | / | / | / | /
COc1ccc(CC(=O)OCC(=O)NCc2ccc3c(c2)OCO3)cc1OC | 0 | 0 | -4 | 1 | -2 | 0 | / | / | /
C=CCCC[C@H]1OC(=O)[C@H](C)NC(=O)[C@H](C(C)C)NC(=O)[C@@H]2CCCN2C(=O)[C@H](Cc2ccccc2)OC(=O)[C@@H](C(C)C)N(C)C(=O)[C@H](C(C)C)NC(=O)C1(C)C | 16* | 11 | / | 11 | -5 | 18 | 0 | -1 | -8
Cc1cc(C(=O)OCC(=O)NC2CCCC2)c2ccccc2n1 | 0 | 4 | -1 | -5 | -1 | -2 | / | / | /
Cn1cc(Br)c(NS(=O)(=O)c2ccc(Cl)s2)n1 | 25* | -3 | 1 | 1 | 2 | 1 | 1 | -4 | -4
CC1(C)N([O-])C(c2cccs2)=C[N+]1=O | 24* | / | -7 | -3 | -8 | 1 | 1 | -6 | 29*
COc1ccc2c(c1)C(=O)N(c1ccccc1)C(=O)C2 | 2 | / | / | -4 | -2 | -1 | / | / | /
